Assay results from ChEMBL document CHEMBL1154735, “A strategy to minimize reactive metabolite formation: discovery of (S)-4-(1-cyclopropyl-2-methoxyethyl)-6-[6-(difluoromethoxy)-2,5-dimethylpyridin-3-ylamino]-5-oxo-4,5-dihydropyrazine-2-carbonitrile as a potent, orally bioavailable corticotropin-releasing factor-1 receptor antagonist” (J Med Chem, 2009).
In brackets after ≈: the same amount, converted by molar mass.

Tests used:
[1] = molecular target: T1, Corticotropin-releasing factor receptor 1 (Rattus norvegicus, UniProt P35353); assay: Displacement of [125I]Tyr-o-CRF from CRF1 receptor in rat frontal cortex homogenate by binding titration assay; type: tissue-based
T1 sequence (P35353 whole entry): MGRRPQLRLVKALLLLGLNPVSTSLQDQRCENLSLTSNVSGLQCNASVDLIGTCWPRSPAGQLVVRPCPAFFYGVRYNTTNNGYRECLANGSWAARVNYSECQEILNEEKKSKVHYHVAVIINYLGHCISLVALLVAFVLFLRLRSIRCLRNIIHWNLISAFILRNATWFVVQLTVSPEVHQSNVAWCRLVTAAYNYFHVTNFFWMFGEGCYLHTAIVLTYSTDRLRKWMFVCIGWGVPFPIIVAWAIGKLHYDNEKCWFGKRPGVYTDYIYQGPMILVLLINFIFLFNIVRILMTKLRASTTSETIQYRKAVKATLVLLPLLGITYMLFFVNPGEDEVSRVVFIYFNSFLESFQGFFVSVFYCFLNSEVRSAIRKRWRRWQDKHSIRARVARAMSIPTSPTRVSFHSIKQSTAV

[2] = Metabolic stability in human liver microsomes assessed as compound remaining at 3 uM after 10 mins by HPLC/UV/MS analysis; type: ADME, Microsome; conditions: read-out: Stability
[3] = Metabolic stability in rat liver microsomes assessed as compound remaining at 3 uM after 10 mins by HPLC/UV/MS analysis; type: ADME, Microsome; conditions: read-out: Stability
Method in brief: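 Pooled human or rat liver microsomes (1 mg/mL protein) with 3 μM compound and 1.3 mM NADPH in 100 mM sodium phosphate pH 7.4 at 37 °C; final 0.015% DMSO, 0.985% acetonitrile; stopped at 0 and 10 min, percent remaining by LC/MS/MS.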

[4] = Clearance in Sprague-Dawley rat at 2 mg/kg, iv after 0.17 to 24 hrs by LC/MS/MS analysis; type: ADME, organism-based; set-up: dose 2 mg/kg, route intravenous; conditions: in vivo
[5] = Volume of distribution at steady state in Sprague-Dawley rat at 2 mg/kg, iv after 0.17 to 24 hrs by LC/MS/MS analysis; type: ADME, organism-based; set-up: dose 2 mg/kg, route intravenous; conditions: in vivo, read-out: Vdss
Method in brief: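 Sprague–Dawley rats (n = 3) dosed 2 mg/kg iv in PEG:ethanol 90:10 (v/v) at 1 mL/kg. Plasma stored at –20 °C and quantified by LC/MS/MS after acetonitrile precipitation with internal standard.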

[6] = Half life in Sprague-Dawley rat at 2 mg/kg, iv by LC/MS/MS analysis; type: ADME, organism-based; set-up: dose 2 mg/kg, route intravenous; conditions: in vivo
[7] = AUC in Sprague-Dawley rat at 10 mg/kg, po dosed as aqueous suspension of 1% polysorbate 80 in 0.5% methylcellulose after 0.25 to 24 hrs by LC/MS/MS analysis; type: ADME, organism-based; set-up: time upper 24 hr, time lower 0.25 hr, dose 10 mg/kg, route oral; conditions: in vivo
[8] = Cmax in Sprague-Dawley rat at 10 mg/kg, po dosed as aqueous suspension of 1% polysorbate 80 in 0.5% methylcellulose after 2 to 4 hrs by LC/MS/MS analysis; type: ADME, organism-based; set-up: dose 10 mg/kg, route oral; conditions: in vivo
[9] = Oral bioavailability in Sprague-Dawley rat at 10 mg/kg dosed as aqueous suspension of 1% polysorbate 80 in 0.5% methylcellulose after 0.25 to 24 hrs by LC/MS/MS analysis; type: ADME, organism-based; conditions: in vivo
[10] = AUC in Sprague-Dawley rat at 10 mg/kg, po dosed as aqueous suspension of Labrafil M 1944CS/DMAC/polysorbate 80, 85:10:5 (v/v) after 0.25 to 24 hrs by LC/MS/MS analysis; type: ADME, organism-based; set-up: time 0.25-24 hr, dose 10 mg/kg, route oral; conditions: plasma
[11] = Cmax in Sprague-Dawley rat at 10 mg/kg, po dosed as aqueous suspension of Labrafil M 1944CS/DMAC/polysorbate 80, 85:10:5 (v/v) after 2 to 4 hrs by LC/MS/MS analysis; type: ADME, organism-based; set-up: dose 10 mg/kg, route oral; conditions: in vivo
[12] = Oral bioavailability in Sprague-Dawley rat at 10 mg/kg dosed as aqueous suspension of Labrafil M 1944CS/DMAC/polysorbate 80, 85:10:5 (v/v) after 0.25 to 24 hrs by LC/MS/MS analysis; type: ADME, organism-based; conditions: in vivo
[13] = Octanol-water partition coefficient, log D at pH 7.4; type: physicochemical
Method in brief: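 Partitioning between octanol and water at pH 7.4.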

[14] = Aqueous solubility at pH 6.5; type: physicochemical
[15] = Aqueous solubility at pH 1; type: physicochemical
[16] = Dissociation constant, pKa by spectrophotometric titration method; type: physicochemical
Method in brief: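 Spectrophotometric titration over pH 2–11 in varying acetonitrile/water mixtures, extrapolated to 0% cosolvent.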

[17] = Fraction unbound in human serum after 3 to 7 hrs by equilibrium dialysis; type: ADME, cell-free
Method in brief: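 Human serum spiked with compound, equilibrium-dialysed against isotonic phosphate buffer for 3 or 7 h (depending on system) at 37 °C; both sides measured by LC/MS/MS, unbound fraction as buffer/serum concentration ratio.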

[18] = Metabolic stability in NADPH-fortified human liver microsomes assessed as parent compound remaining at 10 uM after 30 mins by HPLC/UV/MS analysis; type: ADME, Microsome; conditions: read-out: Stability
Method in brief: (§1)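 Pooled rat or human liver microsomes 1 mg/mL, 10 μM substrate, 100 mM potassium phosphate pH 7.4, 37 °C, started with NADPH-regenerating system (1.3 mM NADP+, 3.3 mM glucose-6-phosphate, 3.3 mM MgCl2, 0.5 U/mL G6PDH); GSH 5 mM in trapping runs. Sampled 0 and 30 min, acetonitrile quench; abundance as UV peak area (330–340 nm) fraction of all drug-related components by HPLC/UV/MS.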

[19] = test system: Liver microsomes; assay: Metabolic stability in NADPH-fortified human liver microsomes assessed as pyrazinone oxidation metabolite formation at 10 uM after 30 mins by HPLC/UV/MS analysis; type: ADME, Microsome; conditions: 0.5 h; method in brief: as §1
[20] = test system: Liver microsomes; assay: Metabolic stability in NADPH-fortified human liver microsomes assessed as GSH adduct formation at 10 uM after 30 mins by HPLC/UV/MS analysis; type: ADME, Microsome; conditions: 0.5 h; method in brief: as §1
[21] = Metabolic stability in NADPH-fortified rat liver microsomes assessed as parent compound remaining at 10 uM after 30 mins by HPLC/UV/MS analysis; type: ADME, Microsome; conditions: read-out: Stability; method in brief: as §1
[22] = test system: Liver microsomes; assay: Metabolic stability in NADPH-fortified rat liver microsomes assessed as pyrazinone oxidation metabolite formation at 10 uM after 30 mins by HPLC/UV/MS analysis; type: ADME, Microsome; conditions: 0.5 h; method in brief: as §1
[23] = test system: Liver microsomes; assay: Metabolic stability in NADPH-fortified rat liver microsomes assessed as GSH adduct formation at 10 uM after 30 mins by HPLC/UV/MS analysis; type: ADME, Microsome; conditions: 0.5 h; method in brief: as §1
[24] = Displacement of [125I]sauvagine from CRF2 receptor in porcine choroid plexus homogenate by binding titration assay; type: tissue-based, Sus scrofa
Method in brief: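 Porcine choroid plexus homogenate; inhibition of [125I]-sauvagine binding measured in a titration format.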

Row | SMILES | IC50 [1] [nM] | remaining at 10 min, 3 µM [2] [%] | remaining at 10 min, 3 µM [3] [%] | also measured
1 | COc1nc(C)c(Nc2nc(C#N)cn([C@H](C)C3CC3)c2=O)cc1C | 10 | 99 | 72 | 
2 | COC[C@@H](C1CC1)n1cc(C#N)nc(Nc2cc(C)c(OC(F)F)nc2C)c1=O | 1.4 | 78 | 64 | 
3 | CC[C@H](C1CC1)n1cc(C#N)nc(Nc2cc(C)c(OC)nc2C)c1=O | 1.7 | 81 | 38 | clearance [4]: 53 mL/min/kg; Vd [5]: 11 L/kg; half-life [6]: 9 h; AUC [7]: 0.24 µM·h; Cmax [8]: 50 nM; bioavailability [9]: 3%; AUC [10]: 3 µM·h; Cmax [11]: 590 nM; bioavailability [12]: 33%; logD [13]: 4.1; solubility [14]: 1 µg/mL (≈ 2.83 µM); solubility [15]: 23 µg/mL (≈ 65.1 µM); pKa [16]: < 2; fraction unbound [17]: 0.019
4 | CC[C@H](C1CC1)n1cc(Cl)nc(Nc2cc(C)c(OC(F)F)nc2C)c1=O | 0.21 | 100 | 56 | 
5 | COC[C@@H](C1CC1)n1cc(Cl)nc(Nc2cc(C)c(OC)nc2C)c1=O | 1.1 | 40 | 13 | 
6 | COc1nc(C)c(Nc2nc(Cl)cn([C@H](C)C3CC3)c2=O)cc1C | 1.5 | 77 | 55 | 
7 | CC[C@H](C1CC1)n1cc(Cl)nc(Nc2cc(C)c(OC)nc2C)c1=O | 0.28 | 51 | 5 | 
8 | C[C@@H](C1CC1)n1cc(Cl)nc(Nc2c(Cl)cc(OC(F)F)cc2Cl)c1=O |  |  |  | remaining at 0.5 h, 10 µM [18]: 85%; Activity [19]: 12%; Activity [20]: 2%; remaining at 0.5 h, 10 µM [21]: 74%; Activity [22]: 20%; Activity [23]: 5%
9 | CC[C@H](C)[C@H](NC(=O)[C@@H](NC(=O)[C@H](CC(=O)O)NC(=O)[C@H](CC(C)C)NC(=O)[C@H](CC(C)C)NC(=O)[C@H](CC(C)C)NC(=O)[C@H](CCCN=C(N)N)NC(=O)[C@H](CC(N)=O)NC(=O)[C@H](CC(N)=O)NC(=O)[C@H](C)NC(=O)[C@H](C)NC(=O)[C@H](CCC(N)=O)NC(=O)[C@H](CCC(N)=O)NC(=O)[C@H](CCCCN)NC(=O)[C@H](CCC(=O)O)NC(=O)[C@H](CCCCN)NC(=O)[C@H](CCC(=O)O)NC(=O)[C@H](CCC(N)=O)NC(=O)[C@H](CCCCN)NC(=O)[C@H](CCC(=O)O)NC(=O)[C@@H](NC(=O)[C@H](CCC(=O)O)NC(=O)[C@@H](NC(=O)[C@H](CCSC)NC(=O)[C@H](CCCCN)NC(=O)[C@H](CCCN=C(N)N)NC(=O)[C@H](CC(C)C)NC(=O)[C@H](CC(C)C)NC(=O)[C@H](CCC(=O)O)NC(=O)[C@H](CC(C)C)NC(=O)[C@H](CO)NC(=O)[C@H](CC(C)C)NC(=O)[C@H](CC(=O)O)NC(=O)[C@@H](NC(=O)[C@H](CO)NC(=O)[C@@H](NC(=O)[C@@H]1CCCN1C(=O)[C@@H]1CCCN1C(=O)CNC(=O)[C@@H]1CCC(=O)N1)[C@@H](C)CC)[C@@H](C)CC)[C@@H](C)CC)[C@@H](C)CC)[C@@H](C)O)C(=O)O [SAUVAGINE] |  |  |  | IC50 [24]: 0.58 nM
